This is an account of results in ChEMBL document CHEMBL1146033, “Synthesis, calpain inhibitory activity, and cytotoxicity of P2-substituted proline and thiaproline peptidyl aldehydes and peptidyl alpha-ketoamides” (J Med Chem, 2006).

Experiment [1] deals with T1, Calpain-1 catalytic subunit (Sus scrofa, UniProt P35750).
T1 sequence (P35750 whole entry): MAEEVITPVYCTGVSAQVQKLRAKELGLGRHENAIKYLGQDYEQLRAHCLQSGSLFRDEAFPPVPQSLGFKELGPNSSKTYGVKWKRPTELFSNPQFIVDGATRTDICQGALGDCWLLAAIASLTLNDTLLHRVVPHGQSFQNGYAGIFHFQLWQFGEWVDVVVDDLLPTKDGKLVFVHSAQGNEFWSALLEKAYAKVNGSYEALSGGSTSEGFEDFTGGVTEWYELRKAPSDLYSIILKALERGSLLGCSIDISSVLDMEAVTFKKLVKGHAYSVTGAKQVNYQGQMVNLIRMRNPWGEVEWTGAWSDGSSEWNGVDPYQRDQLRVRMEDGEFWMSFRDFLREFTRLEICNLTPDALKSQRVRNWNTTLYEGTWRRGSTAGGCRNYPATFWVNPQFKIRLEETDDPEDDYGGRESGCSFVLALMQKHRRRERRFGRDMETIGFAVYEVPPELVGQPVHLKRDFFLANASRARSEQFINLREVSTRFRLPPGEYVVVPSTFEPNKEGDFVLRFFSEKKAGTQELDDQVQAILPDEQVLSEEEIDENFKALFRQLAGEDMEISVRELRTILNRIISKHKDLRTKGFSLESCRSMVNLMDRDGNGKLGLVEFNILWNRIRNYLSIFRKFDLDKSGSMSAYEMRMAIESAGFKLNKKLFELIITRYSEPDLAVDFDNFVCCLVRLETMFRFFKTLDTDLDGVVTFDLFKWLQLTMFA
The experiment in a line: Inhibition of porcine erythrocyte mu calpain. Summed up: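 µ-Calpain (1 µg, porcine erythrocyte) in 50 mM Tris HCl pH 7.4, 50 mM NaCl, 10 mM DTT, 1 mM EDTA, 1 mM EGTA, 5 mM CaCl2, fluorogenic Suc-Leu-Tyr-AMC at 0.2 or 1.0 mM, varying inhibitor in DMSO (2% total). Ki from Dixon plots (1/v vs I) of triplicate-averaged data, intersecting lines r ≥ 0.95.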

For experiment [2], the target named is Cathepsin B (Homo sapiens, UniProt P07858). The experiment in a line: Inhibition of human liver cathepsin B. The method in brief: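 Human liver cathepsin B (1 nM) in 50 mM NaOAc pH 6.0, 1 mM EDTA, 0.5 mM DTT, with Z-Arg-Arg-AMC at 50 or 250 µM and varying inhibitor in DMSO (2% total). Ki from Dixon plots of triplicate-averaged data, intersecting lines r ≥ 0.95; selectivity ratio = cathepsin B Ki / µ-calpain Ki.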

A short description of experiment [3]: Selectivity ratio, Ki for human cathepsin B/Ki for porcine mu calpain.
Experiment [4] relates to PC-3. The experiment in a line: Antiproliferative activity against human PC3 cell line by MTT assay. It counts as functional. The method in brief: (§1)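 Cells seeded at 2000 to 15000 per well, exposed to drug at 1 to 100 µM for 96 h at 37 °C, 5% CO2; untreated wells as negative control. MTT (5 mg/mL) added for final 2-4 h, formazan dissolved in DMSO, absorbance at 595 nm. GI50 (50% reduction in living cells vs untreated) from nonlinear regression of % survival against concentration.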
For orientation: Tetrazolium assays rely on reduction of a dye to a coloured formazan, in cell work by metabolically active cells.

Experiment [5] relates to HeLa. The experiment in a line: Antiproliferative activity against human HeLa cell line by MTT assay. Format: functional. Summed up: as §1
Experiment [6] has as its system DU-145. The experiment in a line: Antiproliferative activity against human DU145 cell line by MTT assay. Format: functional. Summed up: as §1
The subject of experiment [7] is Daudi. As to the kind of experiment: Antiproliferative activity against human Daudi cell line by MTT assay. Format: functional. The method in brief:
as §1

Experiment [8] has as its system Jurkat. As to the kind of experiment: Antiproliferative activity against human Jurkat cell line by MTT assay. Format: functional. The method in brief: as §1
For experiment [9], the system named is Jurkat. As to the kind of experiment: Inhibition of calpain-mediated production of spectrin breakdown products in Jurkat cells at 20 uM. It counts as functional, Homo sapiens. More on the design: scale not given: the % may be the effect or the level left. The method in brief: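 Jurkat cells washed in HEPES-buffered saline, preincubated 10 min with inhibitor at 20 µM, then ionomycin (20 µM final) and Ca2+ (5 mM final) added; 60 min at 37 °C. Lysates resolved by SDS-PAGE, immunoblotted for α-spectrin and β-actin, chemiluminescence. 145/150-kDa spectrin breakdown doublet quantified by densitometry, normalized to β-actin.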

Usually Ki stands for the dissociation constant of the complex between target and ligand, obtained from inhibition or displacement. As a reminder, the GI50 is the concentration that inhibits growth by half.

With `CC(C)S(=O)(=O)N1CCC[C@@H]1C(=O)NC(C=O)Cc1ccccc1` (mixture of isomers), the figures for the Ki in experiment [1] and in experiment [2] were 0.836 µM and 3.5 µM, respectively. Also, the Selectivity ratio in experiment [3] stood at 1.19.
As to `O=CC(Cc1ccccc1)NC(=O)[C@H]1CCCN1S(=O)(=O)c1ccc([N+](=O)[O-])cc1` (stereo not given in full), the GI50 was 49.3 µM in [4]; 40.4 µM in experiment [5]; 42.4 µM in experiment [6]; 32.5 µM in experiment [7]; 33.8 µM in [8]. Also, the Ki in [1] came out at 0.02 µM; in [2], 3.75 µM. Also, the Selectivity ratio in [3] is 188. In experiment [9], this compound returned an Activity of 22.8%.
For the compound `O=CC(Cc1ccccc1)NC(=O)[C@H]1CCCN1S(=O)(=O)c1cccc([N+](=O)[O-])c1` (mixture of isomers), the Ki worked out at 0.256 µM in experiment [1] and 5.45 µM in [2]. Also, the Selectivity ratio in experiment [3] is 21.3.
With `O=CC(Cc1ccccc1)NC(=O)[C@H]1CSCN1S(=O)(=O)c1ccc(F)cc1` (mixture of isomers), the GI50 in experiment [4] was 7.04 µM; in experiment [5], 7.12 µM; in experiment [6], 6.22 µM; in [7] it was 3.54 µM; in experiment [8], 6.13 µM. Also, the Ki came to 0.11 µM in experiment [1] and 0.34 µM in [2]. Moreover, in [3], the Selectivity ratio came to 3.09.
For the compound `O=CC(Cc1ccccc1)NC(=O)[C@H]1CSCN1S(=O)(=O)c1ccc(Br)cc1` (mixture of isomers), the Ki in [1] worked out at 0.074 µM; in [2], 0.09 µM. In experiment [3], the Selectivity ratio came out at 1.21.
With `COc1ccc(S(=O)(=O)N2CCC[C@@H]2C(=O)NC(C=O)Cc2ccccc2)cc1` (mixture of isomers), the GI50 in experiment [4] is 19.7 µM; in [5], 38.5 µM; in [6] it was 63.2 µM; in experiment [7], 35.3 µM; in experiment [8], 25.4 µM. The Ki in experiment [1] was found to be 0.037 µM; in experiment [2], 1.48 µM. Also, the Selectivity ratio in [3] turned out to be 40.
For `O=CC(Cc1ccccc1)NC(=O)[C@H]1CCCN1S(=O)(=O)c1ccc(Br)cc1` (mixture of isomers), the figures for the Ki in [1] and in experiment [2] were 0.128 µM and 4.42 µM, respectively. Moreover, the Selectivity ratio in experiment [3] is 34.5.
The like results for `O=CC(Cc1ccccc1)NC(=O)[C@H]1CCCN1S(=O)(=O)c1ccc(Cl)cc1` (mixture of isomers) were, in that order, 0.141 µM, 5.4 µM and 38.2.
As for `CCCCS(=O)(=O)N1CCC[C@@H]1C(=O)NC(C=O)Cc1ccccc1` (mixture of isomers), the Ki in [1] was found to be 0.313 µM; in [2], 1.48 µM. Also, the Selectivity ratio in experiment [3] was determined as 4.72.
As to `Cc1ccc(S(=O)(=O)N2CCC[C@@H]2C(=O)NC(Cc2ccccc2)C(=O)C(=O)NCCc2ccccc2)cc1` (mixture of isomers), the GI50 in [4] turned out to be 20.8 µM; in experiment [5], 22.9 µM; in experiment [6] it was 22.6 µM; in experiment [7], 19.6 µM; in [8], 21.9 µM. For the same compound, the Ki was determined as 0.85 µM in [1] and 6.9 µM in [2]. Further, in experiment [3], the Selectivity ratio was 8.12.
`Cc1ccc(S(=O)(=O)N2CSC[C@@H]2C(=O)NC(C=O)Cc2ccccc2)cc1` (stereo not given in full): the GI50 worked out at 5.17 µM in experiment [4]; 4.37 µM in experiment [5]; 6 µM in [6]; 2.17 µM in [7]; 3.21 µM in [8]. Also, the results for the Ki in experiment [1] and in experiment [2] were 0.07 µM and 0.119 µM, respectively. In addition, in experiment [3], the Selectivity ratio stood at 1.7. The Activity in experiment [9] amounted to 82.4%.
Regarding `COc1ccc(S(=O)(=O)N2CCC[C@@H]2C(=O)NC(Cc2ccccc2)C(=O)C(=O)NCCc2ccccc2)cc1` (mixture of isomers), the GI50 was determined as 14.6 µM in experiment [4]; 31.4 µM in experiment [5]; 30 µM in [6]; 22.4 µM in [7]; 23.8 µM in experiment [8]. Further, the Ki is 0.45 µM in experiment [1] and 2.59 µM in experiment [2]. Also, the Selectivity ratio in experiment [3] was determined as 5.7.
Take `O=CC(Cc1ccccc1)NC(=O)[C@H]1CSCN1S(=O)(=O)c1ccc(Cl)cc1` (mixture of isomers): the Ki in experiment [1] is 0.09 µM; in [2], 0.23 µM. Further, the Selectivity ratio in experiment [3] came to 2.5.
In the case of `O=CC(Cc1ccccc1)NC(=O)[C@H]1CSCN1S(=O)(=O)c1ccc(I)cc1` (mixture of isomers), the GI50 stood at 6.38 µM in [4]; 5.42 µM in experiment [5]; 6.29 µM in [6]; 4.48 µM in experiment [7]; 5.97 µM in experiment [8]. For the same compound, the Ki in experiment [1] stood at 0.042 µM; in experiment [2], 0.11 µM. In addition, the Selectivity ratio in experiment [3] was 2.61.
With `O=CC(Cc1ccccc1)NC(=O)[C@H]1CCCN1S(=O)(=O)c1ccccc1[N+](=O)[O-]` (mixture of isomers), the inhibition constant Ki in experiment [1] turned out to be 0.424 µM; in experiment [2], 4.61 µM. In addition, the Selectivity ratio in [3] came to 10.9.
For `O=CC(Cc1ccccc1)NC(=O)[C@H]1CCCN1S(=O)(=O)c1ccccc1` (mixture of isomers), in that order: 0.196 µM, 2.47 µM and 13.
For the compound `O=CC(Cc1ccccc1)NC(=O)[C@H]1CCCN1S(=O)(=O)c1ccc(I)cc1` (mixture of isomers), the Ki in [1] is 0.033 µM; in experiment [2], 4.18 µM. In addition, the Selectivity ratio in experiment [3] amounted to 131.
Regarding `O=C(NCCc1ccccc1)C(=O)C(Cc1ccccc1)NC(=O)[C@H]1CCCN1S(=O)(=O)c1ccc([N+](=O)[O-])cc1` (mixture of isomers), the GI50 in experiment [4] stood at 27.8 µM; in experiment [5] it was 27.6 µM; in [6], 31.8 µM; in experiment [7] it was 23.1 µM; in [8], 21.3 µM. Moreover, the Ki in [1] was 0.28 µM; in experiment [2], 12.1 µM. In experiment [3], the Selectivity ratio came out at 18.1.
On to `Cc1ccc(S(=O)(=O)N2CCC[C@@H]2C(=O)NC(C=O)Cc2ccccc2)cc1` (stereo not given in full), for which the concentration for 50% growth inhibition (GI50) in experiment [4] amounted to 40.1 µM; in experiment [5], 48.9 µM; in experiment [6], 45.2 µM; in experiment [7] it was 16.7 µM; in experiment [8], 17.6 µM. In addition, the Ki is 0.081 µM in experiment [1] and 12.1 µM in experiment [2]. Further, the Selectivity ratio in experiment [3] was determined as 151.
`O=CC(Cc1ccccc1)NC(=O)[C@H]1CCCN1S(=O)(=O)c1cccc2ccccc12` (mixture of isomers): the results for the Ki in [1] and in [2] were 0.191 µM and 2.54 µM, respectively. Also, the Selectivity ratio in [3] was 13.
Take `O=CC(Cc1ccccc1)NC(=O)[C@H]1CCCN1S(=O)(=O)c1ccc(F)cc1` (mixture of isomers): the GI50 turned out to be 27.1 µM in experiment [4]; 27.4 µM in [5]; 24.8 µM in [6]; 24.8 µM in experiment [7]; 24.2 µM in [8]. The Ki in experiment [1] was 0.386 µM; in [2], 6.99 µM. Further, the Selectivity ratio in experiment [3] turned out to be 18.1.
